Assay results published in ChEMBL document CHEMBL5113523, “Discovery of Cyclic Peptide Inhibitors Targeting PD-L1 for Cancer Immunotherapy” (J Med Chem, 2022).
Calls of active or inactive are those of the source. The calls are words filed in the database; no cut-off is given here. Bridge positions count the residues as written; N and C are the ends. Peptide text beside a SMILES is read from it.

Key:
[1] = target: Programmed cell death 1 ligand 1 (Homo sapiens) (UniProt Q9NZQ7); test: Binding affinity to PD-L1 overexpressing in human DU-145 cells at 25 to 100 nM incubated for 1 hr by flow cytometry analysis; format: cell-based; conditions: dose 25-100 nM
Chain of Programmed cell death 1 ligand 1 (Homo sapiens) (Q9NZQ7 whole entry): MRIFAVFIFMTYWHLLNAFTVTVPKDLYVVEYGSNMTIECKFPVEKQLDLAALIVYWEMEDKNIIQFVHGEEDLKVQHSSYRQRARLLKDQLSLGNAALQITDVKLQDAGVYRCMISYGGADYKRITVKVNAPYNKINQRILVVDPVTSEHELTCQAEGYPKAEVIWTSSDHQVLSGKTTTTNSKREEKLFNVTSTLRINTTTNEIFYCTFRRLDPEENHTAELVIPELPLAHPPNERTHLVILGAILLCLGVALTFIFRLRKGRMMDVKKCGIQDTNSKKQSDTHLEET
Procedure, shortened: (§1)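 Cells detached with enzyme-free dissociation buffer, suspended in PBS at 1×10^6 cells/mL, incubated with Cy5-labelled peptide at various concentrations for 1 h at 37 °C under slow rotation. Cells spun at 300g for 10 min, washed, resuspended in PBS and read by flow cytometry. PD-L1 knockout MDA-MB-231 served as the negative cell line. Mean ± SD, n = 3.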

[2] = Production against apoptosis in human PBMC cells cocultured with DU-145 cells assessed as increase in IFNgamma level in CD4+ T cell at 10 uM measured after 24 hrs by FACScalibur flow cytometry (reference value: 1.3%); format: functional
[3] = target: Programmed cell death protein 1/Programmed cell death 1 ligand 1 (Mus musculus, UniProt Q9EP73); test: Inhibition of mouse recombinant PD-1/PD-L1 interaction preincubated with compound for 2 hrs followed by PD-1 protein addition and measured after 1.5 hrs by inhibitor screening ELISA assay pair kit method; format: protein-complex assay
Chain of Programmed cell death protein 1/Programmed cell death 1 ligand 1 (Mus musculus, UniProt Q9EP73) (Q9EP73 whole entry): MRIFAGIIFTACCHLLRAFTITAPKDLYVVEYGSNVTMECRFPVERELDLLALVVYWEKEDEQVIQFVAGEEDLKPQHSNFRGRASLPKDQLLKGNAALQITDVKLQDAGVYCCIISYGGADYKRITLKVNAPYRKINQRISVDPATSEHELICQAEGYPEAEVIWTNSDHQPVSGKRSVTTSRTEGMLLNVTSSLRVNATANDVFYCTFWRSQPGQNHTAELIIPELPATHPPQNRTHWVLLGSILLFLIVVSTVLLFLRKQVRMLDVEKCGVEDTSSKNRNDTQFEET
Chain of Programmed cell death protein 1/Programmed cell death 1 ligand 1 (Mus musculus, UniProt Q9EP73) (Q02242 whole entry, further chain): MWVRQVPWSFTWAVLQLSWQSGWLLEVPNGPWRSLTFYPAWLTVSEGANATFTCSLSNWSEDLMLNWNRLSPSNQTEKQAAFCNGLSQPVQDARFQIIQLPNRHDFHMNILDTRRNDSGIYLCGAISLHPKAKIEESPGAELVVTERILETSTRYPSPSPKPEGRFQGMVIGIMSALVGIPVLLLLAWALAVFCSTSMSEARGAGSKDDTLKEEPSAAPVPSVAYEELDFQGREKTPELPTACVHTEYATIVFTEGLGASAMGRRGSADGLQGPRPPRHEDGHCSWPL
Procedure, shortened: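 Plate-based ELISA. Mouse PD-L1 (100 ng) coated for 16 h at 4 °C, then blocked with 2% BSA for 1.5 h at 37 °C. Peptide added for 2 h at 37 °C, then biotinylated mouse PD-1 for 1.5 h. Detection with streptavidin-HRP and chromogenic substrate, stopped with 2N H2SO4; OD450 referenced to OD540. IC50 determined; mean ± SD, n = 3.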

[4] = target: T1, Programmed cell death protein 1/Programmed cell death 1 ligand 1 (Homo sapiens, UniProt Q9NZQ7); test: Inhibition of human recombinant PD-1/PD-L1 interaction preincubated with compound for 2 hrs followed by PD-1 protein addition and measured after 1.5 hrs by inhibitor screening ELISA assay pair kit method; format: protein-complex assay
T1 sequence (Q15116 whole entry): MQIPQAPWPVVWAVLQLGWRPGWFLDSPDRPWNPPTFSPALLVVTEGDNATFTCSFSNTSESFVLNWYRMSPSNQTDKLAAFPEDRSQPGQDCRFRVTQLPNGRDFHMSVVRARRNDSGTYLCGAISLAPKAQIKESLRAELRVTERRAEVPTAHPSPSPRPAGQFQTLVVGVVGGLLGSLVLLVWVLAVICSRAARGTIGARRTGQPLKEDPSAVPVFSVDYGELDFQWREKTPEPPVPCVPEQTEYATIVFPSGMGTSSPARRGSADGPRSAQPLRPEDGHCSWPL
T1 sequence (Q9NZQ7 whole entry): as the sequence (Q9NZQ7 whole entry) above
Procedure, shortened: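 Plates coated with 100 ng recombinant human PD-L1 at 4°C for 16 h, washed with PBS pH 7.2-7.4, then blocked with 2% BSA for 1.5 h at 37°C. Peptides added at set concentrations for 2 h at 37°C, then biotinylated PD-1 for 1.5 h. Detection with streptavidin-HRP and chromogenic substrate, stopped with 2N H2SO4. A450 referenced to 540 nm. Mean ± SD, n = 3.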

[5] = Stability of the compound in 50% human serum assessed as half life measured upto 200 mins by LC-MS/MS analysis; format: ADME, cell-free
Procedure, shortened: (§2)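 Peptide incubated in 50% human serum at 37 °C. Aliquots taken at set time points up to 3 h and the intact peptide quantified by LC-MS/MS. Mean ± SD, n = 3.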

[6] = Stability of the compound in human serum assessed as compound remaining measured after 3 hrs by LC-MS/MS analysis relative to control; format: ADME, cell-free; conditions: read-out: Stability; procedure, shortened: as §2
[7] = Production against apoptosis in human PBMC cells cocultured with DU-145 cells assessed as increase in IFNgamma level in CD8+ T cell at 10 uM measured after 24 hrs by FACScalibur flow cytometry (reference value: 1.3%); format: functional
[8] = target: Programmed cell death 1 ligand 1 (Homo sapiens) (UniProt Q9NZQ7); test: Binding affinity to PD-L1 overexpressing in human MDA-MB-231 cells at 25 to 100 nM incubated for 1 hr by flow cytometry analysis; format: cell-based; conditions: dose 25-100 nM; procedure, shortened: as §1
[9] = target: T1, Programmed cell death protein 1/Programmed cell death 1 ligand 1; test: Inhibition of human PD-1/PD-L1 interaction by surface plasmon resonance analysis; format: protein-complex assay
Procedure, shortened: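 Competitive SPR with PD-1 immobilised on the chip. Various peptide concentrations were preincubated with human PD-L1 in running buffer, then injected. PD-L1 alone was injected as the control. Blocking was taken from the drop in SPR response relative to that control. Mean ± SD, n = 3.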

[10] = Production against apoptosis in human PBMC cells cocultured with DU-145 cells assessed as reduction in apoptosis of T cells at 10 uM measured after 24 hrs by annexin V-FITC/PI staining based FACScalibur flow cytometry (reference value: 24.5%); format: functional; parameters: scale not given: the % may be the effect or the level left
CT26 [11] = test: Antitumor activity against mouse CT26 cells implanted in BALB/c mouse syngeneic model at 0.5 mg/kg, ip administered daily starting from day 10 post inoculation and measured on day 18; format: functional, organism-based; conditions: time 9.0 day
Procedure, shortened: (§3)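 Balb/c mice (4 male + 4 female per group) implanted subcutaneously in right flank with ~1×10^6 CT26 cells; treatment began when tumors reached 200-250 mm3. Daily intraperitoneal dosing days 10–18, saline vehicle control group. Caliper volume = 1/2 × length × width2. TGI (%) = [1 − RTV treated/RTV control] × 100, RTV = day-18 volume / day-10 volume.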

[12] = target: Programmed cell death 1 ligand 1 (Homo sapiens) (UniProt Q9NZQ7); test: Binding affinity to PD-L1 deficient in human MCF7 cells at 25 to 100 nM incubated for 1 hr by flow cytometry analysis; format: cell-based; conditions: dose 25-100 nM
[13] = Toxicity in BALB/c syngenic mouse bearing CT26 cells assessed as improvement in animal survival at 0.5 mg/kg, ip administered daily starting from day 10 post inoculation and measured on day 18; format: organism-based; conditions: in vivo, 216 h, time 9 day
Procedure, shortened: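 Male and female Balb/c mice (4 of each per group) with about 1×10^6 CT26 cells implanted subcutaneously in the right flank. Grouped when tumours reached 200-250 mm3. Dosed 0.5 mg/kg i.p. daily from day 10 to day 18; saline i.p. as negative control. Caliper volume = 1/2 × length × width². Survival curves recorded.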

Homo sapiens = organism: Homo sapiens; test: Antiproliferative activity against human DU-145 cells cocultured with PBMC cells at 10 uM incubated for 24 hrs by CellTiter-Glo luminescent cell viability assay; format: functional, cell-based
CT26 [14] = test: Antitumor activity against mouse CT26 cells implanted in BALB/c mouse syngeneic model assessed as tumor growth inhibition at 0.5 mg/kg, ip administered daily starting from day 10 post inoculation and measured on day 18 (reference value: 0%); format: functional; conditions: CT26, 216 h, time 9 day, read-out: TGI; procedure, shortened: as §3
[15] = Stability of the compound in human serum assessed as drug degradation measured after 3 hrs by LC-MS/MS analysis; format: ADME, cell-free; procedure, shortened: as §2

CC(=O)N[C@H]1CSSC[C@@H](C(=O)N[C@@H](Cc2c[nH]c3ccccc23)C(=O)N[C@@H](CC(N)=O)C(=O)N[C@@H](CC(C)C)C(=O)N[C@@H](CC(N)=O)C(=O)N[C@H](C(N)=O)[C@@H](C)O)NC(=O)[C@H](Cc2ccc(O)cc2)NC(=O)[C@H](Cc2ccc(O)cc2)NC(=O)[C@H](CO)NC(=O)[C@H](CCCNC(=N)N)NC(=O)[C@H](Cc2c[nH]cn2)NC1=O (Ac-CHRSYYCWNLNT-NH2; disulfide 1-7)
Activity [1]: Active
Activity [2]: 1.3%
IC50 [3]: 464 nM
IC50 [4]: 440 nM
half-life [5]: 70.8 min
remaining at 3 h [6]: 25%
Activity [7]: 1.5%
Activity [8]: Active
IC50 [9]: 143 nM
Activity [10]: 10.6%
Activity (CT26 [11]): Active
Activity [12]: Active
Activity [13]: Toxic
Activity (Homo sapiens): Active
inhibition in vivo at 0.5 mg/kg (CT26 [14]): 33%

CC(=O)N[C@H]1CSSC[C@@H](C(N)=O)NC(=O)[C@H](CC(N)=O)NC(=O)[C@H](CC(C)C)NC(=O)[C@H](CC(N)=O)NC(=O)[C@H](Cc2c[nH]c3ccccc23)NC(=O)[C@H]([C@@H](C)O)NC(=O)[C@H](Cc2ccc(O)cc2)NC(=O)[C@H](Cc2ccc(O)cc2)NC(=O)[C@H](CO)NC(=O)[C@H](CCCNC(=N)N)NC(=O)[C@H](Cc2c[nH]cn2)NC1=O (Ac-CHRSYYTWNLNC-NH2; disulfide 1-12)
Activity [1]: Active
Activity [2]: 1.5%
IC50 [3]: 552 nM
IC50 [4]: 180 nM
half-life [5]: 38.1 min
Activity [7]: 1.7%
Activity [8]: Active
IC50 [9]: 119 nM
Activity [10]: 12.2%
Activity (CT26 [11]): Active
Activity [12]: Active
Activity [13]: Toxic
Activity (Homo sapiens): Active
inhibition in vivo at 0.5 mg/kg (CT26 [14]): 60.6%

H-WHRSYYTWNLNT-OH
Activity [1]: Active
Activity [2]: 1.5%
IC50 [3]: 4280 nM
Drug degradation [15]: Active
Activity [7]: 1.4%
Activity [8]: Active
Activity [10]: 14.5%
Activity [12]: Active
Activity [13]: Non-Toxic
inhibition in vivo at 0.5 mg/kg (CT26 [14]): 16.3%
